Screening results deposited in PubChem by several laboratories.
PPC-1+TRAIL kill: kills PPC-1 cancer cells in the presence of TRAIL; PPC-1 cells + TRAIL, ATPLite viability luminescence; cell killing (% activity), % at 4 µM or 5 µM; 220,000 tested, 0.41% active;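 active means cell killing above 50% in the first pass at 4 µM, then a duplicate retest at 5 µM averaging 50% or more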
FLuc act counter: affects firefly luciferase, flagging false hits in luciferase stimulation screens; P08659; ATPlite luciferase biochemical, luminescence, 10 min; 0 = ATP-free wells, 1 = DMSO control; activation factor at 10 µM; 200,000 tested, under 10 active; AID 1027;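 active means luciferase activation factor, scaled between plate controls, of at least 2 with compound at 10 µM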
Target sequence (P08659 whole entry, looked up): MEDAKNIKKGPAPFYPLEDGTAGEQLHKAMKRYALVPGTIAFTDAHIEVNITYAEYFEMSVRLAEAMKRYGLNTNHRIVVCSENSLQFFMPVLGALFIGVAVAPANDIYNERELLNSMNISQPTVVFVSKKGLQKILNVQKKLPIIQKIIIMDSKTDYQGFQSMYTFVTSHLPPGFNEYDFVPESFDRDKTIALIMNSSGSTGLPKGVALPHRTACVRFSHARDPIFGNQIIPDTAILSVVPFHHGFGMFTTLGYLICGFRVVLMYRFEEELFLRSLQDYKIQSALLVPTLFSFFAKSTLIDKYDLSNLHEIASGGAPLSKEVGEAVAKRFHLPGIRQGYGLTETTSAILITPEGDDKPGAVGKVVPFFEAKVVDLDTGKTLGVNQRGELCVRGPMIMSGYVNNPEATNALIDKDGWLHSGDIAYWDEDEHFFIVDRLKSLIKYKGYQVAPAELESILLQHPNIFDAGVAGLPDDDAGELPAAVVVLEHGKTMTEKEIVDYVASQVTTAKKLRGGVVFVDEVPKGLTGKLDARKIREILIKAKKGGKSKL
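Material: Luciferase/luciferin reagent mix; Doses: test compounds dosed from 2 mM stocks in 100% DMSO; Schedule: 10 min incubation after luciferase reagent addition, room temperature; Measured by: luminescence from luciferase reaction; Read-out: luminescence gain marking luciferase activators.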
HSP90 inh: blocks HSP90-mediated luciferase refolding in reticulocyte lysate; Rabbit reticulocyte lysate, luciferase refolding luminescence, 3 h; inhibition, % at 5.6 µM; 290,000 tested, 0.91% active;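 active means inhibition above the screen-wide mean plus 3 SD, computed separately per campaign, cut at about 16% in these data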;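 further: inhibitors lower the luminescence because luciferase stays unfolded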
C8 TRAIL sens: caspase-8 TRAIL sensitization; NB7+C8 cells + TRAIL, ATPlite viability luminescence; inhibition (viability loss, TRAIL sensitization), % at 10 µM; 360,000 tested, 1% active; AID 624354;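 active means compounds causing at least 50% loss of cell viability in the single-dose screen, relative to plate controls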
FLuc inh counter: inhibits firefly luciferase, flagging false hits in luciferase inhibition screens; ATPLite firefly luciferase biochemical luminescence, 10 min; inhibition, % at 10 µM; 200,000 tested, 1.5% active; AID 1006;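 active means inhibition above about 50% when tested at 10 µM, limit read from the data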
STAT3 inh: inhibitors of IL-6 induced STAT3 signaling; U3A cells, IL-6 STAT3-luciferase reporter, luminescence; host cell line lacks STAT1; inhibition, % at 5.5 µM; 190,000 tested, 0.89% active; AID 862;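 active means inhibition above the mean inhibition across all screened compounds plus 3 SD, cut at about 44% in these data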
Numbers stand for hits; – = inactive; · = no result shown. Sampled rows, rich in hits. Any-hit rate of the full collection: about 2.2%.

SMILES	PPC-1+TRAIL kill	FLuc act counter	HSP90 inh	C8 TRAIL sens	FLuc inh counter	STAT3 inh
COC(=O)c1ccccc1NC(=O)c1cc(-c2ccc(O)cc2)on1	–	–	–	51.0	–	–
COc1ccc(Cn2c(SCc3cc(C)ccc3C)nc3cc(OC)c(OC)cc3c2=N)cc1	–	–	–	92	–	–
Cc1cc(C)c(C(O)c2ncc(-c3cccc(F)c3)[nH]2)c(C)c1 (configuration not stated)	·	·	·	–	·	·
COc1ccc(/C=C/C(=O)Nc2cc(C)nn2-c2nc3ccccc3[nH]2)cc1	–	–	–	71	67	–
C(=Cc1cccnc1)c1ccncc1	·	·	·	–	·	·
Cc1cc(C)c2c(n1)SCC(=O)N2CC(=O)Nc1c(C)cccc1C	·	·	–	–	·	·
CCc1nnc(NC(=O)c2nc(S(=O)(=O)Cc3cccc(C)c3)ncc2Cl)s1	·	·	–	98	·	·
NC(=O)c1ccccc1N/C=C/C(=O)c1cccs1	–	–	–	58	85	–
CS(=O)(=O)Nc1ccc(C2=NN(C(=O)CCCC(=O)O)C(c3cccs3)C2)cc1 (configuration not stated)	·	·	–	–	·	·
COc1ccc2cc(CNCCOCCOCCNCc3ccc4cc(OC)ccc4c3)ccc2c1	·	·	·	88	·	·
CN(C)CCCN(C(=O)c1cc2cc([N+](=O)[O-])ccc2s1)c1nc2cc3c(cc2s1)OCCO3	·	·	·	91	·	·
O=C(/C=C/Nc1ccc(F)c(F)c1)c1cccs1	–	–	–	–	80	–
COc1ccc(-c2csc(NC(=O)c3ccccc3NS(=O)(=O)c3ccc(F)c(F)c3)n2)cc1	–	–	–	–	–	78.6
CCOC(=O)c1csc(NC(=O)c2cc(=O)c3ccccc3o2)n1	–	–	–	–	–	–
COc1ccccc1OC(=O)c1cc(Cl)nc2ccccc12	–	–	–	–	–	–
CCOC(=O)c1[nH]c2ccc(F)cc2c1NC(=O)c1ccccc1C(=O)O	·	·	–	–	·	·
O=C(c1ccc(-c2ccc(Cl)cc2Cl)o1)N1CCOCC1	–	–	–	–	51	–
O=C(NNc1nc(=O)c2cccnc2s1)c1ccccc1O	–	–	–	53	–	–
CC(=O)Oc1ccc(/C=C2/Oc3ccccc3C2=O)cc1	–	·	–	–	·	·
COc1ccc(Cn2c(SCc3ccc(C)cc3)nc3cc(OC)c(OC)cc3c2=N)cc1Cl	–	–	–	93	–	–
Cc1onc(C(=O)N2CCN(c3ccccc3)CC2)c1[N+](=O)[O-]	·	·	–	–	·	·
COc1ncccc1-c1nnn(-c2ccc(F)cc2)n1	–	–	–	–	51.3	·
CC1=NN(c2ccc(C)c(C)c2)C(=O)/C1=C\C=C\c1ccc([N+](=O)[O-])o1	–	–	–	79.3	–	–
Cc1ccc2nsnc2c1NC(=O)c1sc2ccccc2c1Cl	–	–	–	–	–	–
CCc1noc(C)c1C(=O)N1CCN(c2cccc(Cl)c2)CC1	·	·	·	–	·	·
SMILES	PPC-1+TRAIL kill	FLuc act counter	HSP90 inh	C8 TRAIL sens	FLuc inh counter	STAT3 inh
CC(C)(C)C(=O)Nc1nnc(SCC(=O)Nc2nccs2)s1	·	·	–	–	·	·
CCOC(=O)C1=C(CSc2nc(-c3ccncc3)ccc2C#N)OC(N)=C(C#N)C1c1cccnc1 (configuration not stated)	–	–	–	–	–	–
O=C(N/N=C/c1cc(Br)ccc1O)C(c1ccncc1)N1CCOCC1 (configuration not stated)	–	–	–	53	–	–
COC(C)(C)[C@]12CC(O)(c3ccccc3)ON1[C@H]1CCCCC1N2O (some centres not stated)	–	–	–	–	–	–
COc1ccc(CC(=O)Nc2cccc(-c3nnc(-c4ccc(C)cc4)o3)c2)cc1OC	–	–	–	90	–	–
OCCNC1=NCCN1	–	–	–	–	–	–
COCc1cc(C)nc(SCC(=O)Nc2ccc3c(c2)n(C)c(=O)n3C)c1C#N	·	·	–	–	·	·
CCCNC(=O)c1c(CSc2ccc(Cl)cc2)noc1C(=O)NCc1ccccc1	·	·	·	–	·	·
NNc1ncnc2c1cnn2-c1ccccc1	–	–	–	–	–	–
Cc1ccccc1Cn1c(-c2cncs2)nc2ccccc21	–	–	–	–	–	–
